Consider twelve molecules from ChEMBL document CHEMBL1149827, “Dichapetalin-type triterpenoids and lignans from the aerial parts of Phyllanthus acutissima” (J Nat Prod, 2008).

SMILES strings stand for the structures. In brackets after ≈: the same amount, converted by molar mass.

In one assay the test system is Lu1. The assay is described as follows: Cytotoxicity against human Lu1 cells after 72 hrs by sulforhodamine B assay. It is filed as functional. The conditions noted are these: Lu1, 72 h, read-out: ED50 (the source's name). The method in brief: (§1)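 SRB assay. Samples from […] DMSO stock, final DMSO 0.5%, triplicate, 72 h at 37 °C, 5% CO2. Media: P-388 Fisher's + 5% BCS; KB DMEM + 10% BCS; Col-2, ASK MEM + 10% FBS; MCF-7, Lu-1 MEM + 5% BCS. TCA-fixed, 0.4% SRB stain, dye solubilized in 10 mM trizma base, A515 read. ED50 reported.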
Background: The SRB assay estimates cell density from bound dye.

Assay [1] in a line: Cytotoxicity against rat ASK cells after 72 hrs by sulforhodamine B assay. It is filed as functional. The conditions noted are these: read-out: ED50 (the source's name). An outline of the steps:
as §1

Assay [2] has as its system Human immunodeficiency virus 1. Nature of the assay: Antiviral activity against deltaTat/Rev deffective HIV1 in 1A2 cells assessed as inhibition of metabolic activity in uninfected cells. It is filed as functional. The conditions noted are these: Human immunodeficiency virus 1, 1A2. The method in brief: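 Uninfected 1A2 cells (same batch), run in parallel with the syncytium assay, with medium in place of virus. Serial dilutions in duplicate wells, 3 days. XTT–phenazine methosulfate added; formazan read at A450 with A650 reference. IC50 is the dose inhibiting 50% of metabolic activity.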

In assay [3] the test system is Human immunodeficiency virus 1. Nature of the assay: Antiviral activity against deltaTat/Rev deffective HIV1 in 1A2 cells assessed as reduction of syncytium formation. It is filed as functional, organism-based. The conditions noted are these: Human immunodeficiency virus 1, 1A2. An outline of the steps: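 1A2 cells seeded, then compound added as 2-fold serial dilutions in triplicate. After 1 h preincubation, ∆Tat/RevMC99 virus added. Virus, cell and cytotoxicity control wells; AZT positive control. EC50 is the concentration reducing syncytium formation by 50%.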

Assay [4] deals with Human immunodeficiency virus 1. The assay is described as follows: Selectivity index, ratio of IC50 for deltaTat/Rev deffective HIV1 in 1A2 cells to EC50 for deltaTat/Rev deffective HIV1 in 1A2 cells. It is filed as functional. The method in brief:
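Ratio of the XTT IC50 in uninfected 1A2 cells to the syncytium-reduction EC50 against ∆Tat/RevMC99 virus in 1A2 cells.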

Assay [5] deals with Human immunodeficiency virus type 1 reverse transcriptase (Human immunodeficiency virus 1) (UniProt Q72547). Nature of the assay: Inhibition of HIV1 reverse transcriptase at 200 ug/ml. An outline of the steps: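 Tannin-free samples at final 200 µg/mL in 10% DMSO added to the reaction mix before HIV-1 RT. Control with 10% DMSO only; nevirapine (2 µg/mL) positive control. Duplicate wells averaged, % RT inhibition calculated.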

The test system of a further assay is P388. Nature of the assay: Cytotoxicity against mouse P388 cells after 72 hrs by sulforhodamine B assay. It is filed as functional. Particulars: P388, 72 h, read-out: ED50 (the source's name). The method in brief:
as §1

Another assay relates to KB. The assay is described as follows: Cytotoxicity against human KB cells after 72 hrs by sulforhodamine B assay. It is filed as functional. Particulars: read-out: ED50 (the source's name). The method in brief:
as §1

The subject of another assay is Col2. The assay is described as follows: Cytotoxicity against human Col2 cells after 72 hrs by sulforhodamine B assay. It is filed as functional. The conditions noted are these: Col2, 72 h, read-out: ED50 (the source's name). An outline of the steps: as §1
A further assay deals with MCF7. Nature of the assay: Cytotoxicity against human MCF7 cells after 72 hrs by sulforhodamine B assay. It is filed as functional. Particulars: MCF7, 72 h, read-out: ED50 (the source's name). The method in brief: as §1
A further assay relates to L1210. The assay is described as follows: Cytotoxicity against mouse L1210 cells. It is filed as functional.

Turning to `COc1c(OC(C)=O)cc2c(=O)oc3c(O)c(O[C@@H]4O[C@@H](C)[C@H](OC(C)=O)[C@@H](OC(C)=O)[C@H]4OC(C)=O)cc4c(=O)oc1c2c34`, the EC50 in the assay on Lu1 was over 5 µg/mL; in assay [1], over 5 µg/mL; in [3], 15.7 µg/mL (≈ 24.9 µM); in the assay on P388, over 5 µg/mL; with KB, over 5 µg/mL; in the assay with Col2, over 5 µg/mL. For the same molecule, the EC50 in the assay on MCF7 was over 5 µg/mL. Further, the IC50 in [2] was found to be 24.9 µg/mL (≈ 39.5 µM). Moreover, the “Ratio IC50/EC50” value in assay [4] is 1.6. The inhibition in [5] stood at 51%.

In the case of `COc1cc(/C=C2/C(=O)OC[C@H]2Cc2ccc(O)c(OC)c2)ccc1O` [ACUTISSIMALIGNAN B], the EC50 was over 5 µg/mL in the assay on Lu1; over 5 µg/mL in assay [1]; 9.9 µg/mL (≈ 27.8 µM) in assay [3]; over 5 µg/mL in the assay with P388; over 5 µg/mL in the assay on KB; over 5 µg/mL in the assay on Col2. In the assay with MCF7, the EC50 was over 5 µg/mL. The IC50 in [2] was found to be 48.2 µg/mL (≈ 135 µM). Besides, the “Ratio IC50/EC50” value in assay [4] amounted to 4.9. For the same molecule, the inhibition in [5] stood at 45.4%.

`COc1cc2c(=O)oc3c(OC)c(O)cc4c(=O)oc(c1OC)c2c34`: the EC50 (in the assay on Lu1; in assay [1]; in the assay with P388; in the assay with KB; in the assay on Col2; in the assay on MCF7) was over 5 µg/mL each time.

For `CO[C@@]1(C)CO[C@@]2(C1)OC(=O)[C@H]([C@@H]1CC[C@]34C[C@]13CC[C@@H]1[C@@]3(C)CC=C5C[C@@H](c6ccc7c(c6)OCO7)OC[C@]5(C)[C@@H]3C[C@@H](O)[C@]14C)[C@H]2O`, the EC50 in the assay with Lu1 is 3.1 µg/mL (≈ 4.58 µM); in assay [1], over 5 µg/mL; in assay [3], under 3.9 µg/mL; in the assay with P388, 0.005 µg/mL (≈ 0.00739 µM); in the assay with KB, over 5 µg/mL; in the assay on Col2, 4.8 µg/mL (≈ 7.09 µM). Further, the EC50 in the assay with MCF7 worked out at 1.1 µg/mL (≈ 1.63 µM). Moreover, the IC50 in assay [2] was found to be 31.6 µg/mL (≈ 46.7 µM). The “Ratio IC50/EC50” value in assay [4] is on record as over 8.1. Further, in [5], the inhibition was -0.5%.

For the molecule `O=C1OC[C@@H](Cc2ccc3c(c2)OCO3)/C1=C\c1ccc2c(c1)OCO2` [ISOGADIAN], the EC50 in the assay with Lu1 was over 5 µg/mL; in assay [1] it was over 5 µg/mL; in assay [3] it was 34.6 µg/mL (≈ 98.2 µM); with P388 it was over 5 µg/mL; in the assay with KB, over 5 µg/mL; in the assay with Col2 it was over 5 µg/mL. For the same molecule, the EC50 in the assay with MCF7 is over 5 µg/mL. In assay [2], the IC50 is over 125 µg/mL. Also, the “Ratio IC50/EC50” value in assay [4] was over 3.6. The inhibition in [5] was 39.7%.

As to `COc1cc2c(O[C@@H]3OC[C@H](O)[C@H](O)[C@H]3O)c3c(c(-c4ccc5c(c4)OCO5)c2cc1OC)C(=O)OC3` [ACUTISSIMALIGNAN A], the EC50 is 0.14 µg/mL (≈ 0.273 µM) in the assay with Lu1; 2.3 µg/mL (≈ 4.49 µM) in assay [1]; under 3.9 µg/mL in assay [3]; 0.02 µg/mL (≈ 0.039 µM) in the assay on P388; 0.59 µg/mL (≈ 1.15 µM) in the assay on KB; 0.25 µg/mL (≈ 0.488 µM) with Col2. The EC50 in the assay on MCF7 was found to be 0.22 µg/mL (≈ 0.429 µM). Moreover, the IC50 in assay [2] is 12.3 µg/mL (≈ 24 µM). For the same molecule, the “Ratio IC50/EC50” value in [4] is over 3.1. In addition, the inhibition in assay [5] was found to be 10.7%.

`CO[C@@]1(C)CO[C@@]2(C=C([C@@H]3CC[C@]45C[C@]34CC[C@@H]3[C@@]4(C)CC=C6C[C@@H](c7ccc8c(c7)OCO8)OC[C@]6(C)[C@@H]4C[C@@H](O)[C@]35C)C(=O)O2)C1`: the EC50 in the assay with Lu1 is over 5 µg/mL; in assay [1] it was over 5 µg/mL; in assay [3] it was 86.1 µg/mL (≈ 131 µM); in the assay with P388, 0.5 µg/mL (≈ 0.759 µM); with KB, over 5 µg/mL; with Col2 it was over 5 µg/mL. Further, in the assay on MCF7, the EC50 was over 5 µg/mL. The IC50 in assay [2] was over 125 µg/mL. In addition, the “Ratio IC50/EC50” value in assay [4] is over 1.5. For the same molecule, in assay [5], the inhibition is 55.5%.

`CO[C@@]1(C)CO[C@@]2(C=C([C@@H]3CC[C@]45C[C@]34CC[C@@H]3[C@@]4(C)CC=C6C[C@@H](c7ccccc7)OC[C@]6(C)[C@@H]4C[C@@H](O)[C@]35C)C(=O)O2)C1`: the EC50 was over 5 µg/mL in the assay with Lu1; over 5 µg/mL in assay [1]; 72.9 µg/mL (≈ 119 µM) in assay [3]; 0.4 µg/mL (≈ 0.651 µM) with P388; over 5 µg/mL in the assay with KB; over 5 µg/mL in the assay on Col2. For the same molecule, the EC50 in the assay on MCF7 is over 5 µg/mL. Besides, in assay [2], the IC50 was over 125 µg/mL. Further, in [4], the “Ratio IC50/EC50” value is over 1.7. In addition, the inhibition in assay [5] came to 65.9%.

Consider `Cc1c2ccncc2c(C)c2c1[nH]c1ccccc12` [ELLIPTECINE], for which the EC50 in the assay on Lu1 came out at 0.2 µg/mL (≈ 0.812 µM); in assay [1], 0.2 µg/mL (≈ 0.812 µM); with P388, 0.2 µg/mL (≈ 0.812 µM); in the assay on KB, 0.7 µg/mL (≈ 2.84 µM); in the assay with Col2 it was 0.5 µg/mL (≈ 2.03 µM); in the assay with MCF7 it was 0.4 µg/mL (≈ 1.62 µM).

Regarding `O=C1OCc2cc3cc4c(cc3c(-c3ccc5c(c3)OCO5)c21)OCO4` [TAIWANIN C], the EC50 in the assay on Lu1 was over 5 µg/mL; in assay [1], over 5 µg/mL; in assay [3], over 125 µg/mL; in the assay with P388, over 5 µg/mL; with KB, over 5 µg/mL; with Col2, over 5 µg/mL. The EC50 in the assay on MCF7 was over 5 µg/mL. Further, the IC50 in assay [2] was over 125 µg/mL. Further, the inhibition in assay [5] worked out at 88.2%.

`COc1c(O)cc2c(=O)oc3c(O)c(O[C@@H]4O[C@@H](C)[C@H](O)[C@@H](O)[C@H]4O)cc4c(=O)oc1c2c34`: the EC50 in the assay on Lu1 is over 5 µg/mL; in assay [1], over 5 µg/mL; in assay [3], over 125 µg/mL; with P388 it was over 5 µg/mL; with KB, over 5 µg/mL; in the assay with Col2, over 5 µg/mL. Further, the EC50 in the assay with MCF7 is over 5 µg/mL. Besides, the IC50 in assay [2] is over 125 µg/mL. Further, the inhibition in [5] was -9.2%.

As to `C/C(=C\[C@H]1C[C@@H]([C@@H]2CC[C@]34C[C@]23C=C[C@@H]2[C@@]3(C)CC=C5C[C@@H](c6ccccc6)OC[C@]5(C)[C@@H]3C[C@@H](O)[C@]24C)C(=O)O1)CO` [DICHAPETALIN A], in the assay with L1210, the EC90 was under 0.0001 µg/mL.

One may read the IC50 as the concentration that inhibits the measured activity by half. By inhibition is commonly meant the change of the read-out against control, counted positive when it falls. Usually EC90 stands for the point of the concentration-response curve where the effect stands at 90%. High values mean weaker potency, low ones greater potency.
